Most compounds without a hit are left out; they make up all but 2.1% or so of the library.
Runt-SMMHC FRET: blocks binding of human RUNX1 Runt domain to CBFb-SMMHC; Cerulean-Runt/Venus-CBFb-SMMHC FRET ratio 530/480, 1 h; AID 1434; inhibition, % at 20 µM; 0.74% of 220,000 active;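 active = mean inhibition across duplicate retests at 20 µM reaching about 50%, limit read from the data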;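 also: 0% = DMSO wells and 100% = wells with excess untagged CBFb-SMMHC; inhibitors lower the FRET ratio by blocking Runt binding to CBFb-SMMHC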
Target sequence (Q01196 whole entry, looked up, the tested form may be a part): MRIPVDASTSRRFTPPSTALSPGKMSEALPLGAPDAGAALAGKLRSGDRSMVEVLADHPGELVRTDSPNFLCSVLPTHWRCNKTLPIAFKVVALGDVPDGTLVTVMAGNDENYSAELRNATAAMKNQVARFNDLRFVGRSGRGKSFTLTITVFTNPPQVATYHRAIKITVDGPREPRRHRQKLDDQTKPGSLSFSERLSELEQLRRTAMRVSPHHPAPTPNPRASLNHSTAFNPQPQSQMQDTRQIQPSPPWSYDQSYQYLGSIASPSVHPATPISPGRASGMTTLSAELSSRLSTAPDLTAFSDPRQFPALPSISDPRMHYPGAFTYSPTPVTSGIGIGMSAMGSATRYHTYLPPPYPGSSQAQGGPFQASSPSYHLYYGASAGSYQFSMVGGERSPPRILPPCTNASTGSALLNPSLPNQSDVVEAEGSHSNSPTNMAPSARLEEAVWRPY
Target sequence (Q13951 whole entry, looked up, the tested form may be a part): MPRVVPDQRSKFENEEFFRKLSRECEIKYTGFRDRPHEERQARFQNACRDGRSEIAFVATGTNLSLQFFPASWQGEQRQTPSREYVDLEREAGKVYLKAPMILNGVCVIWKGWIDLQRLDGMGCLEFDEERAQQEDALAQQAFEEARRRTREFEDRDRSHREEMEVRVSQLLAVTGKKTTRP
RanGTP-Imp inh: disruptors of Ran-importin-beta complex formation – biochemical, FRET, CFP-Ran, YFP-importin-beta, homogeneous, primary screen. cell-free CFP-Ran/YFP-importin-beta FRET ratio. inhibition, % (no concentration beside the values). 1.1% of 300,000 active. AID 2216;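 active = more than half of the replicate wells show a fall in the fluorescence ratio signal beyond about 16%, limit read from the data, passing the limit was not always enough; inconclusive = exactly half of the replicate wells pass the set limit; inactive = fewer than half of replicates pass the limit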;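 also: 0% = DMSO wells and 100% = Ran loaded with GDP instead of GTP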
p-CIP stab down: compounds decreasing mouse p/CIP protein stability | decrease of EGFP signal, % at 10 µM | 0.01% of 290,000 active | F442A p/CIP-EGFP cells, EGFP fluorescence, 16 h | Q05BA5;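 active = EGFP signal decrease of at least 30% at 10 µM or well 3 SD below plate mean, unless failing retest; inactive = the rest, including hits failing retest or dose response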
Hck Nef HTS: inhibitors of human Hck kinase activated by Nef. Recombinant Hck-YEEI plus Nef, Z-Lyte FRET kinase assay. inhibition, % at 20 µM. 0.68% of 220,000 active. AID 463187;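 active = Hck-Nef kinase inhibition above about 50%, limit read from the data; inactive = inhibition below that limit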;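 also: 0% = DMSO with Hck plus Nef and 100% = Hck alone without Nef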
DSG3 Ab inh: inhibitors of pemphigus antibody binding to human desmoglein-3 | AID 588358 | P32926 | DSG3-coupled beads, scFv-anti-DSG3-GFP binding, flow cytometry; active compounds read low | binding (percent of control), % at 10 µM | 0.48% of 310,000 active;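 active = binding more than 3 SD below its plate's average and above zero; inconclusive = below that plate limit but binding exactly zero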;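 also: hits lower antibody fragment binding to DSG3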
Runt-CBFb FRET: inhibitors of human RUNX1 Runt domain binding to CBFb; Q01196+Q13951; Cerulean-Runt/Venus-CBFb FRET ratio 530/480, 1 h; inhibition, % at 20 µM; 0.46% of 220,000 active; AID 1496;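 active = inhibition over about 50% at 20 µM in the single-dose screen, limit read from the data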;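 also: 0% = DMSO wells and 100% = excess unlabeled CBFb competitor control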
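System: Cerulean-labeled Runt domain protein | Quantity: 100 nM of each labeled protein | Schedule: 1 h compound exposure, room temperature | Detection: Fluorescence energy transfer, 422 nm excitation, 530/480 nm emission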
Hck-Nef confirm: Hck-Nef kinase inhibition, confirmation | shares compounds with Hck Nef HTS | Recombinant Hck-YEEI:Nef, Z-Lyte FRET kinase assay | 28% of 1,300 active | calls only at 10 µM | AID 463188;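 active = average inhibition of at least 50%, with Z-scores no higher than 3 in both the phospho-tyrosine peptide and fluorescence counterscreens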
* hit, by the source's call; i = inactive; ? = inconclusive; . = not tested or not shown; + = active, no number.

SMILES	Runt-SMMHC FRET	RanGTP-Imp inh	p-CIP stab down	Hck Nef HTS	DSG3 Ab inh	Runt-CBFb FRET	Hck-Nef confirm
COc1ccc(CN2CCNC(=O)C2CC(=O)NCCCC2CCCC2)c(F)c1 (configuration not stated)	.	-0.7	-11.6	.	110.3	.	.
Cc1ccc(-n2c(O)c(C=Nc3ccccc3-c3n[nH]c(=S)[nH]c3=O)c3ccccc3c2=O)cc1C	-3.8	-1.0	-14.2	84.4*	96.7	-6.2	+
Cc1ccc(-c2cc(C(F)F)n3ncc(C(=O)NCc4ccco4)c3n2)cc1	-28.1	.	-8.5	58.1*	101.5	-11.2	i
COc1ccccc1-c1ccc([C@@H]2C[C@H]3[C@@H](CN2)CON3C)cc1	.	.	.	.	97.8	.	.
CSCC[C@H](NC(=O)OC(C)(C)C)C(=O)N1CCC(C(=O)N[C@@H](C)C(=O)NC(C)c2ccccc2)CC1 (some centres not stated)	.	-3.5	10.3	.	105.6	.	.
O=C(NC1CC1)c1cc(-c2ccco2)nc2ccccc12	0.6	-4.6	0.0	71.7*	71.7*	21.5	+
COc1ccc2nc(-n3c(O)c(C4=c5ccccc5=NC4=O)[nH]c3=S)sc2c1	-12.0	-9.7	-0.9	102.5*	96.8	-12.0	+
COc1ccc(C(=O)/C(=C\c2ccco2)N2C=CC=CC2=C(C#N)C#N)cc1	-1.0	?	-17.0	4.7	.	5.5	.
COc1ccccc1NC(=O)NC1(C(=O)N2CCC(C)CC2)CCCCC1	.	-0.3	6.4	.	102.6	.	.
CCn1c(O)c(C=Nc2ccccc2)sc1=O	46.8	0.9	-7.7	14.7	97.8	5.8	.
Cc1c2c(n3c(nc4ccccc43)c1C#N)N(CCCN(C)C)CC2	90.8*	0.7	-2.2	54.1*	112.2	100.2*	i
CCCCC(=O)Nc1nn(CC(C)C)c2nc3ccccc3cc12	41.5	29.2*	-5.7	3.3	67.5	21.9	.
COc1cc(/C=N/NC(=O)c2nnn(-c3nonc3N)c2C)ccc1OCc1ccc(Cl)cc1	.	.	.	.	95.4	.	.
CCC(=O)Oc1ccc2c(C)cc(=O)oc2c1C	19.9	1.7	-4.0	53.6*	106.9	11.1	i
CCCOC(=O)c1ccc(-c2ccc(C=O)o2)cc1	0.7	-1.9	-9.3	6.5	100.7	-3.7	.
COC(=O)C1(Cc2ccccc2)NC(c2ccc(F)cc2)C2C(=O)N(C)C(=O)C21 (configuration not stated)	-2.0	4.3	1.9	-12.2	116.9	-3.6	.
CC(C)=CCN1CCN(Cc2nc(C(C)C)cs2)CC1CCO (configuration not stated)	-5.9	-2.1	2.1	2.7	103.9	2.9	.
CC(C)c1nc(SCC(=O)Nc2ccc3c(c2)OCO3)n[nH]1	-3.4	1.5	-15.0	-1.5	95.4	1.9	.
O=c1c2ccccc2sn1-c1cc(S(=O)(=O)N2CCOCC2)ccc1N1CCOCC1	29.3	7.4	-23.1	92.7*	25.6*	1.7	+
CCCn1nc(NC(=O)CC(C)C)c2cc3ccccc3nc21	22.9	27.2*	-3.6	14.0	101.2	-4.2	.
C[C@@H]1CN([C@H](C)CO)C(=O)CCCn2nncc2CO[C@H]1CN(C)S(=O)(=O)c1cccc(C#N)c1	.	.	.	.	105.0	.	.
Cc1ccc(NC(=O)CSCC(=O)N2CCN(c3cccc(C(F)(F)F)c3)CC2)cc1	.	-0.2	.	.	103.0	.	.
CC1=C(C(=O)Nc2cc(C(=O)N3CCC(C)CC3)ccc2C)SCCO1	.	1.1	3.1	.	102.0	.	.
O=C(Cn1c2ccccc2c(=O)c2ccccc21)N/N=C/c1cc([N+](=O)[O-])ccc1N1CCCCCC1	-91.3	-3.7	-2.6	81.4*	96.8	-43.9	+
Cc1ccc(C2C(C#N)=C(N)Oc3cc4c(cc32)OCO4)cc1 (configuration not stated)	33.2	11.9	21.2	4.9	98.7	23.9	.
SMILES	Runt-SMMHC FRET	RanGTP-Imp inh	p-CIP stab down	Hck Nef HTS	DSG3 Ab inh	Runt-CBFb FRET	Hck-Nef confirm
NC(=S)n1[nH]c(-c2ccc([N+](=O)[O-])cc2)c(N=Nc2ccc(Cl)cc2)c1=O	-9.7	.	-10.8	71.2*	85.0	-3.6	+
NC(=S)Nc1cccc(O)c1	2.6	-0.6	5.9	20.1	99.0	0.7	.
COc1ccc(OC)c(C2C3=C(CCCC3=O)Nc3nnnn32)c1 (configuration not stated)	1.6	7.6	-0.7	0.4	107.0	-1.0	.
CCN(Cc1ccncc1)Cc1ccc(OC)cc1OC	.	1.7	-0.8	.	107.2	.	.
COc1ccccc1/C=C/C=c1\sc2nc(=O)c(Cc3ccccc3)nn2c1=O	-51.0	1.2	-8.1	80.7*	.	-0.6	+
O=C(O)C(Cc1ccccc1)N1C(=O)/C(=C/C=C/c2ccco2)SC1=S (configuration not stated)	-23.1	-3.3	-4.0	91.8*	88.0	21.6	+
O=C(Nc1cccc(Oc2ccc(C(=O)O)c(C(=O)O)c2)c1)c1ccc(-c2ccccc2)cc1	-9.2	-10.2	-3.2	66.2*	107.1	-9.1	i
CC(=O)Nc1ccc(NC(=O)CN2C(=O)COc3ccc(S(=O)(=O)N4CCOCC4)cc32)cc1	.	7.8	1.0	.	95.9	.	.
Cc1ccc(N=Cc2nc(-c3ccc(C)cc3)oc2O)cc1	-16.5	8.4	1.8	6.0	98.5	-14.2	.
COc1ccc(/C=N/NC(=O)COc2cccc3cccnc23)cc1OC	1.9	?	7.9	54.2*	102.6	-1.5	i
CC(C)Cn1nc(NC(=O)C(C)(C)C)c2cc3ccccc3nc21	23.6	-1.3	-4.1	16.8	.	11.4	.
CN1C(=O)N(C)C2(c3ccccc3)Nn3c(s/c(=C/c4ccccc4F)c3=O)=NC12c1ccccc1 (configuration not stated)	-7.3	-1.7	2.9	-0.2	.	10.3	.
Clc1cccc(Cl)c1CNc1ccc(N2CCCC2)cc1	-4.2	-0.9	-28.6	70.6*	.	-1.2	i
N#Cc1nc2ccccc2n1OCc1ccccc1	.	.	.	.	108.7	.	.
CCC(CC)C(=O)Nc1nnc(S(=O)(=O)N2CCc3ccccc32)s1	.	5.2	-8.8	.	92.6	.	.
O=C(Cn1nnc(-c2ccc(NC(=O)c3ccccc3F)cc2)n1)NCc1ccc(F)cc1	-2.9	3.2	-1.5	61.1*	99.1	2.7	i
Cc1noc(/C=C/c2ccco2)c1S(=O)(=O)N1CCC(C(=O)N2CCc3ccccc3C2)CC1	-13.0	1.7	-0.8	50.6*	.	-4.8	i

Screening data as filed in PubChem BioAssay.
